RGS4 inh = human RGS4 inhibition | P49798 | HEK293 M3R/RGS4 inducible, Fluo-4 calcium flux; active compounds read high; triggered by carbachol at its EC20 | B-score at 10 µM | 310,000 tested, 0.45% active | AID 463165;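 active = B-score, a plate-corrected calcium signal, over three deviations above library mean, with baseline fluorescence within five deviations of library mean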;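 note: RGS4 expression induced by doxycycline in cells with stable M3 receptor; B-score is computed from the integrated fluorescence ratio over baseline after carbachol; higher B-score means a larger calcium signal and so more RGS4 inhibition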
Target sequence (P49798 whole entry, looked up): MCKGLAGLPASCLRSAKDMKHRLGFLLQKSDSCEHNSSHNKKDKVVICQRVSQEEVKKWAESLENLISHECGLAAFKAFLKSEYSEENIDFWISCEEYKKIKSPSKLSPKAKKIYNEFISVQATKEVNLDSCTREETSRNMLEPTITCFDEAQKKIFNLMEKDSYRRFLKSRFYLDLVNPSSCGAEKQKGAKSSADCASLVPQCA
MrgX1 ag = human MrgX1 receptor agonism, primary screen. Q96LB2. MrgX1-HEK293 cells, Fluo-4 calcium fluorescence, agonist mode; active compounds read high. B-score at 10 µM. 310,000 tested, 0.44% active. AID 588627;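 active = calcium response B-score plate-corrected fluorescence ratio at least 3 library SD, with starting fluorescence B-score inside 5 SD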
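Assay system: stable human MrgX1 HEK293 cell line. Quantity: 15,000 cells per well. Schedule: cells plated overnight, dye loaded 0.5 h 37 °C, 0.5 h room temperature. Detection: Fluo-4 NW calcium-flux fluorescence, kinetic read. Read-out basis: peak-minus-minimum fluorescence over baseline, converted to B scores. Control set: positive and negative control wells on each plate.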
RGS4 pot = potentiators or activators of RGS4; HEK293 M3R/inducible RGS4, carbachol calcium flux Fluo4; active compounds read low; AID 463111; B-score at 10 µM; 310,000 tested, 0.92% active;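 active = B-score of the integrated calcium signal more than 4 SD below the library mean, with starting fluorescence not abnormally high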;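 note: negative B-score means reduced calcium response which marks RGS4 activation or potentiation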
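Test system: HEK293 cells with stable M3R and inducible RGS4; also added: carbachol at ECmax as muscarinic agonist stimulus; schedule: dye loading 30 min 37 °C, buffer rest 30 min RT; technique: kinetic calcium fluorescence imaging with Fluo4-AM dye, 2 µM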
MrgX1 allo act = allosterically activates human MrgX1 receptor signaling; Q96LB2; MrgX1-HEK293, Fluo-4 calcium flux, FDSS; active compounds read high; B-score at 10 µM; 310,000 tested, 0.63% active; AID 588675;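 active = plate-corrected calcium response at least 3 library SD above typical, normal starting fluorescence, not activating the receptor alone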;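 note: compound read alongside a low EC10 to EC30 dose of BAM8-22 agonist; peak minus trough fluorescence over baseline measured at the second addition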
PHOSPHO1 inh = inhibitors of human PHOSPHO1 phosphatase; inhibition, % at 13.3 µM; recombinant PHOSPHO1, absorbance phosphatase assay; Q8TCT1; 290,000 tested, 1.1% active; in the data active = inhibition above about 60%
Target sequence (Q8TCT1 whole entry, looked up): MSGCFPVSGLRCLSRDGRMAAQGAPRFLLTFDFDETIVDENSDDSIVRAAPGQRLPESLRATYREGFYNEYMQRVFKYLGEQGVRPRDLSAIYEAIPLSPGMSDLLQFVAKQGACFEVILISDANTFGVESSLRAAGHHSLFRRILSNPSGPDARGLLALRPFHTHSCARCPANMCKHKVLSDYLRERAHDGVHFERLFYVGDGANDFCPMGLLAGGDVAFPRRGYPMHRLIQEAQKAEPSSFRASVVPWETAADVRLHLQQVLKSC
MrgX1 antagonist = antagonists of human MrgX1 receptor | Q96LB2 | MRGX1-HEK293 calcium flux, Fluo-4, BAM8-22 antagonism; active compounds read low | B-score at 10 µM | 310,000 tested, 1.3% active;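 active = calcium-response B-score plate-corrected more than 3 library SD below zero, starting fluorescence within 5 deviations, no agonist response on first addition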;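 note: peak minus trough fluorescence over baseline after final BAM8-22 challenge near maximal dose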
Each line names hits and unclear results; the compound was inactive in the other large screens. In the library only some 4.5% were active in any assay of this set; here they are far more common.

CN1CCN(S(=O)(=O)c2cccc(C(=O)Nc3sc4c(c3C(N)=O)CCCC4)c2)CC1	PHOSPHO1 inh 70.2
Cc1cc(=S)[nH]c2c(C)cccc12	PHOSPHO1 inh 98
OC(CN1CCCC1)Cn1ccc2ccccc21 (stereo not drawn)	none (no result: PHOSPHO1 inh)
COc1ccc(NC(=O)CCn2cccc2)c(OC)c1	none
COc1ccccc1-n1cnnc1SCC(=O)N1CCN(S(=O)(=O)c2ccccc2)CC1	PHOSPHO1 inh 88
Cc1ccc(C(C)C)c(OCC(=O)NCC(c2cccs2)N2CCOCC2)c1 (stereo not drawn)	MrgX1 ag 27.6 (no result: PHOSPHO1 inh)
COc1ccc(NC2CCCN(C(=O)C3=NN(C)C(=O)CC3)C2)cc1OC (stereo not drawn)	none
CCn1nnc2cc(C(=O)Nc3cc(S(C)(=O)=O)ccc3Cl)ccc21	none
COc1ccc(OC)c(NC(=O)NNC(=O)COc2ccc(F)cc2F)c1	none
O=C(c1ccc(-c2ccccc2)cc1)C1CCCN(Cc2ccncc2)C1 (stereo not drawn)	none
O=C(N/N=C/c1cc([N+](=O)[O-])ccc1O)c1cc(-c2ccccc2)nc2ccccc12	MrgX1 antagonist -6.04
C#CCOCCOCCOCCNc1nc(N2CCN(C(=O)[C@H](CCCCN)n3cc(C(N)CO)nn3)CC2)nc(N2CCN(C(=O)[C@H](CCC(=O)O)n3cc(C(N)[C@H](C)CC)nn3)CC2)n1 (stereo partly drawn)	MrgX1 antagonist -4.5
Cc1[nH]n(C(C)(C)C)c(=O)c1Sc1ccccc1	PHOSPHO1 inh 94
O=C(CSc1ncc(-c2ccc(F)cc2)[nH]1)NCc1ccco1	PHOSPHO1 inh 74
Cc1ccc(S(=O)(=O)Nc2c(C)[nH]c(=O)[nH]c2=O)cc1C	none
CC(C)(C)CC(=O)NC(=S)Nc1ccccc1[N+](=O)[O-]	MrgX1 antagonist -5.7
COc1ccccc1-c1cc(C(F)(F)F)nc(S(C)(=O)=O)n1	none
CC(C)OCCCNC(=O)C1CC(=O)N(CCc2ccc(F)cc2)C1 (stereo not drawn)	none (no result: PHOSPHO1 inh)
CCOc1ccccc1/C=N/NC(=O)c1nnn(-c2nonc2N)c1CN1CCCCCC1	none (no result: PHOSPHO1 inh)
O=C(NC12CC3CC(CC(C3)C1)C2)c1ccccc1	none
CC1CCN(C(=O)CSc2n[nH]c(-c3cccs3)n2)CC1	none
COc1ccc2[nH]cc(CCNC(=O)Nc3ccccc3)c2c1	none (no result: PHOSPHO1 inh)
Cc1nc2ccccc2n1CCc1nc2c3ccccc3nc(=S)n2[nH]1	PHOSPHO1 inh 86
CCOC(=O)C(=CNc1ccc(OC)cc1[N+](=O)[O-])C(=O)OCC	none
O=C(C[n+]1cccc(CNC(=O)c2ccc(OC(F)F)cc2)c1)Nc1ccc(F)cc1	none
Nc1c(-c2ccccc2)cnn1-c1cccc([N+](=O)[O-])c1	PHOSPHO1 inh 65
O=[N+]([O-])c1ccc(N/N=C/c2sc(N3CCOCC3)nc2-c2ccccc2)c(S(=O)(=O)Nc2ccccc2Cl)c1	none (no result: RGS4 inh, MrgX1 ag, RGS4 pot, MrgX1 allo act, MrgX1 antagonist)
C=CCNc1sc(C(=O)c2ccccc2)c(N)c1-c1nc2ccccc2s1	PHOSPHO1 inh 98
CCn1c(COc2cccc(C)c2)nnc1SCC(=O)CC(=O)Nc1ccccc1OC	PHOSPHO1 inh 93
O=C(CSc1ccc2nnc(-c3cccc(F)c3)n2n1)NCc1ccco1	PHOSPHO1 inh 65
Cc1cccc(C)c1NC(=O)COC(=O)c1ccccc1[N+](=O)[O-]	PHOSPHO1 inh 63
CCc1ccc(N2CC(O)(c3cccs3)[N+]3=C2SCCC3)cc1 (stereo not drawn)	RGS4 pot -7.5
Cc1nc2cc3sc(C)nc3cc2s1	none
O=C(Nc1ccccc1)N1CCCC(c2nc(-c3ccc(F)cc3)no2)C1 (stereo not drawn)	none
Cc1cccc(NC(=O)CSCC(=O)Nc2cc(Cl)ccc2N2CCN(C)CC2)c1	none
Nc1sc(-c2ccccc2)n[n+]1Cc1cccc2cccnc12	RGS4 pot -7.1, MrgX1 antagonist -4.7
CCc1ccc(C2=CC(c3cc(Br)ccc3F)n3ncnc3N2)cc1 (stereo not drawn)	MrgX1 allo act 11 (no result: RGS4 inh, RGS4 pot)
O=C(Nc1ccc(Cl)cc1)Nc1ccc2c(c1)N1CCN=C1S2	MrgX1 antagonist -5.2
CCOC(=O)Cc1csc(-n2sc3ccccc3c2=O)n1	PHOSPHO1 inh 96
Cc1cccc(NC(=S)N2N=CCC2c2ccccc2)c1 (stereo not drawn)	none
O=C(c1ccc(Cl)nc1)N1CCN(S(=O)(=O)c2ccc(Cl)cc2)CC1	none
CC(=O)OCCCCCCCCCCC[N+]1(C)CCCCC1	RGS4 pot -8.9
CCOC(=O)c1sc(=S)n(CC)c1N	none
C=C(C)COc1ccc(-c2[nH]ncc2-c2ccc(OC)cc2)c(O)c1	none
Cc1ccc(C(=O)C2=C(O)C(=O)N(Cc3ccco3)C2c2cccc(Br)c2)o1 (stereo not drawn)	none
Cn1cnc([N+](=O)[O-])c1Sc1ncccc1N	PHOSPHO1 inh 102, MrgX1 antagonist -7.2
CCOC(=O)c1sc(NC(=O)c2cc(-c3ccccc3)nc3ccccc23)c(C#N)c1C	none
CC(=O)N1N=C(c2ccc(C)cc2)OC1c1cccnc1 (stereo not drawn)	PHOSPHO1 inh 61
CN(C)c1ccc(C2C=C(c3ccc(Cl)cc3OC(F)F)Nc3ncnn32)cc1 (stereo not drawn)	MrgX1 ag 39.9, PHOSPHO1 inh 66.7
COc1ccc2c(CCNC(=O)Nc3ccccc3)c[nH]c2c1	PHOSPHO1 inh 63
CCOC(=O)Cc1csc(SCn2nnc3ccccc3c2=O)n1	none
Cc1cccc(NC(=O)CN(CCc2ccccc2)S(C)(=O)=O)c1	none
COc1ccc(CCNc2oc(COc3ccccc3Cl)nc2C#N)cc1OC	RGS4 pot -7.3
COc1ccc([C@H]2[C@H](C(=O)C(C)(C)C)N3N=Cc4ccccc4C3C23C(=O)OC(C)(C)OC3=O)cc1 (stereo partly drawn)	MrgX1 antagonist -6.1
N#Cc1ccccc1S(=O)(=O)Nc1ccc2c(c1)C(=O)OC2	none
Nc1c(C(=O)N2CCOCC2)sc(=S)n1-c1ccccc1	PHOSPHO1 inh 96.8
Nc1nc(N2CCN(c3ccc(Cl)cc3)CC2)n[nH]1	none
O=C(NCc1ccccn1)c1ccc(N2CCCC2)c([N+](=O)[O-])c1	PHOSPHO1 inh 62.9
O=C(NCc1ccccc1Cl)c1ccc(S(=O)(=O)Nc2cccc(C(F)(F)F)c2)cc1	none
Cc1ccc(-c2nc3ncccn3c2Nc2ccccc2C)o1	none
COc1ccc(C/C(N)=N/O)cc1	MrgX1 antagonist -8.3
CN(c1ccccc1)S(=O)(=O)c1ccc(C(=O)NCc2ccccn2)cc1	none
CN(C)[C@@H]1CCC[C@@H]1OC(=O)C(c1ccccc1)c1ccccc1	RGS4 pot -7
C[C@H]1[C@H](C)CC[C@]2(C(=O)O)CC[C@]3(C)C(=CC[C@@H]4[C@@]5(C)C[C@@H](O)[C@H](O)C(C)(C)[C@@H]5CC[C@]43C)[C@H]12	RGS4 pot -7.6
O=C(Nc1ccccc1C(=O)O)c1cccc(NC(=O)c2ccccc2Cl)c1	RGS4 pot -7

Compound activity (PubChem)
